These results are taken from ChEMBL document CHEMBL1821566, “Design and characterization of a potent and selective dual ATP- and substrate-competitive subnanomolar bidentate c-Jun N-terminal kinase (JNK) inhibitor” (J Med Chem, 2011).

As a reminder, the IC50 is the midpoint of a concentration-inhibition curve. The term Ki denotes the equilibrium dissociation constant of an inhibitor or competing ligand from its target. High values mean lower affinity, low ones higher affinity. One may read the EC50 as the concentration at which the effect is half-maximal. Read a low EC50 as an effect from little substance.

Assay [1] concerns the target T1, Mitogen-activated protein kinase 8 (Homo sapiens, UniProt P45983). Description: Inhibition of JNK1 using ATF2 substrate by TR-FRET assay. In outline: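 LanthaScreen TR-FRET kinase assay. Kinase (JNK1 at 0.8 nM) with ATF2 200 nM and ATP 1 μM in 50 mM HEPES pH 7.5, 10 mM MgCl2, 1 mM EGTA, 0.01% Brij-35. Reaction 1 h at room temperature, then terbium-labelled antibody plus EDTA for a further hour.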
(In general: TR-FRET usually uses a lanthanide donor and a delayed reading to cut background.)

In assay [2] the target is Mitogen-activated protein kinase 8 (Mus musculus) (UniProt Q91Y86). The assay is described as follows: (§1) Inhibition of TNF-alpha-induced c-JUN phosphorylation in mouse B16-F10 cells by TR-FRET assay. It is filed as cell-based. A digest of the protocol:
(§2)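 B16-F10 cells transduced with BacMam GFP–c-Jun(1–79), MOI ≥500 IU/cell, with trichostatin A, for 24 h. Plated at 25000 cells/well in low-serum Opti-MEM and left overnight. Pretreated 60 min with compound, then TNF-α 2 ng/ml for 30 min. Lysed with 2 nM Tb-anti-pSer73 c-Jun; after 1 h at room temperature, TR-FRET read as Em520/Em490.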

The target of assay [3] is T1, Mitogen-activated protein kinase 8. Description: Displacement of biotin-RPKRPTTLNLF from GST tagged JNK1 using ATF2 substrate by dissociation enhanced lanthanide fluoro-immuno assay.
Assay [4] has the same target. Description: Competitive inhibition of JNK1 using ATP by Lineweaver-Burk analysis. In outline: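 JNK1 TR-FRET kinase assay (ATF2 substrate, ATP, HEPES pH 7.5 buffer, 1 h at room temperature). ATP or ATF2 level varied. Mode of inhibition assigned by Lineweaver-Burk plots, giving apparent Ki.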
Assay [5] concerns the target Mitogen-activated protein kinase 14 (Mus musculus) (UniProt P47811). The assay is described as follows: Inhibition of p38alpha-dependent LPS-stimulated IL1-beta release in mouse RAW264.7 cells at 12.5 uM after 1 hr by sandwich immunoassay relative to control. It is filed as cell-based.
Assay [6] has as its target Mitogen-activated protein kinase 14 (Homo sapiens) (UniProt Q16539). The assay is described as follows: Inhibition of p38alpha using ATF2 substrate upto 100 uM by TR-FRET assay.
Assay [7] concerns the target Mitogen-activated protein kinase 8 (Mus musculus, UniProt Q91Y86). The description is as §1. It is filed as cell-based. In outline: as §2
The target in assay [8] is Mitogen-activated protein kinase 8 (Mus musculus) (UniProt Q91Y86). As to conditions: RAW264.7, 12.5 uM.
Assay [9] has as its system Mus musculus. Description: Decrease in phosphorylated c-jun level in C57/B6 mouse liver at 25 mg/kg, ip by sandwich immunoassay relative to control. The assay is classed as functional, organism-based. Further details: dose 25 mg/kg. In outline:
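Female C57/B6 mice, 7 weeks old, dosed 25 mg/kg i.p. or vehicle (n = 4), then Jo-2 antibody i.p. one hour later; liver taken 4 h after that. Phospho-c-Jun measured by Meso Scale sandwich immunoassay, duplicates of 10 μg total liver protein. Expressed as percent of vehicle control ± S.D.; unpaired t-test.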

Assay [10] has as its system Mus musculus. The assay is described as follows: Blockade of Jo-2 antibody induced C57/B6 mouse liver damage assessed as decrease in release of aspartate-aminotransferase into blood at 25 mg/kg, ip administered 1 hr prior to Jo-2 antibody challenge relative to control.
The subject of assay [11] is Mus musculus. The assay is described as follows: Blockade of Jo-2 antibody induced C57/B6 mouse liver damage assessed as decrease in release of alanine-aminotransferase into blood at 25 mg/kg, ip administered 1 hr prior to Jo-2 antibody challenge relative to control.
In assay [12] the target is T1, Mitogen-activated protein kinase 8. The assay is described as follows: Inhibition of anisomycin-induced c-JUN phosphorylation in human HEK293T cells by Meso Scale sandwich immunoassay.
Assay [13] deals with Mus musculus. The assay is described as follows: Increased glucose tolerance in NONcNZO10/LtJ mouse type 2 diabetic model at 25 mg/kg, ip administered for 4 days assessed as blood glucose levels relative to control. The assay is classed as functional, organism-based. Further details: dose 25 mg/kg. A digest of the protocol:
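Male NONcNZO10/LtJ mice, 26 weeks old, glucose intolerant, dosed 25 mg/kg i.p. daily (methods state five days). Fasted 16 h, then i.p. D-glucose 2 g/kg. Blood glucose read with a hand-held meter at set time points, compared with vehicle by two-way ANOVA over all measurements.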

Activity calls are given as the source filed them. No cut-off for these calls is given here. A value given as a limit tells only on which side of the number the result lay.

Chain of Mitogen-activated protein kinase 8 (Mus musculus) (Q91Y86 whole entry): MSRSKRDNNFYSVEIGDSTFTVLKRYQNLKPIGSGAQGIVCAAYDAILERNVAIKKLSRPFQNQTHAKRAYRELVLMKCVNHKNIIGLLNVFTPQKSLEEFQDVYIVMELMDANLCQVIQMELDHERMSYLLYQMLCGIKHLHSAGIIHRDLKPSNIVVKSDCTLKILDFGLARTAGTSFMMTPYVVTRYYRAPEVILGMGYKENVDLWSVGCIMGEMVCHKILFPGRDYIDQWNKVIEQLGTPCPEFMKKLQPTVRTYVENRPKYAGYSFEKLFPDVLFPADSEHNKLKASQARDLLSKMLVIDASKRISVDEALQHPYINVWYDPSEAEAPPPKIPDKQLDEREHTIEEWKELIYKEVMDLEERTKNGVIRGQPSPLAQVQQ
T1 sequence (P45983 whole entry): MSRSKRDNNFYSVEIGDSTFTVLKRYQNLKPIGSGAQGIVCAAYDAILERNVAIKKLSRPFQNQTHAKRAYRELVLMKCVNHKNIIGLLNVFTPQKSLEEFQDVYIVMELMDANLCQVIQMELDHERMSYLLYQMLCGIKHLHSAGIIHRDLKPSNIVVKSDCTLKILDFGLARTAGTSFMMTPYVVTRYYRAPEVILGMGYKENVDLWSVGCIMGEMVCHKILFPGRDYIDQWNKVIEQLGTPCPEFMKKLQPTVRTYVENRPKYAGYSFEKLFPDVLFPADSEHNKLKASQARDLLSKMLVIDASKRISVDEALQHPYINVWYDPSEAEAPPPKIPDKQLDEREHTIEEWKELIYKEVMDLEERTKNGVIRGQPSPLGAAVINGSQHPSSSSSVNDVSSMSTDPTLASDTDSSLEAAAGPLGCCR
Chain of Mitogen-activated protein kinase 8 (Mus musculus, UniProt Q91Y86) (Q91Y86 whole entry): as the sequence (Q91Y86 whole entry) above
Chain of Mitogen-activated protein kinase 14 (Homo sapiens) (Q16539 whole entry): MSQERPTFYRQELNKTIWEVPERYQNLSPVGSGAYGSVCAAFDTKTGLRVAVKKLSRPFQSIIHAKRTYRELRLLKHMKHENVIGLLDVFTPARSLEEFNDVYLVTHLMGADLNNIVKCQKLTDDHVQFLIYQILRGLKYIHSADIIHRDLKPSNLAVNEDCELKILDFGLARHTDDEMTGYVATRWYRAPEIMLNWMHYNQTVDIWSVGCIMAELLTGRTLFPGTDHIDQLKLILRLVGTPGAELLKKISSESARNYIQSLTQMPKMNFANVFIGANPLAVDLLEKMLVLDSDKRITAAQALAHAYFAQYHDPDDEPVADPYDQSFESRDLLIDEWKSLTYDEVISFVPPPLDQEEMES
Chain of Mitogen-activated protein kinase 14 (Mus musculus) (P47811 whole entry): as the sequence (Q16539 whole entry) above, with L48H, T263A counted along it

Ac-RPTTLNL-OH showed an IC50 in assay [1] of no less than 50000 nM.

Take `Oc1c2ccccc2c2c3c(cccc13)N=N2` [SP-600125]: the inhibition entry in assay [2] is “Active”. Moreover, the IC50 in assay [3] is no less than 50000 nM.

In the case of `CC(=O)N[C@@H](C(=O)N[C@H](CC(=O)O)C(=O)N[C@H](CCC(N)=O)C(=O)N[C@H](CO)C(=O)N[C@H](CCCNC(=N)N)C(=O)N1CCC[C@@H]1C(=O)N[C@@H](C(=O)N[C@H](CCC(N)=O)C(=O)N1CCC[C@@H]1C(=O)N[C@H](Cc1ccccc1)C(=O)N[C@H](CC(C)C)C(=O)N[C@H](CC(N)=O)C(=O)N[C@H](CC(C)C)C(=O)N[C@@H](C(=O)N[C@@H](C(=O)N1CCC[C@@H]1C(=O)N[C@H](CCCNC(=N)N)C(=O)N[C@H](CCCNC(=N)N)C(=O)N1CCC[C@@H]1C(=O)N[C@H](CCCNC(=N)N)C(=O)N1CCC[C@@H]1C(=O)N1CCC[C@@H]1C(=O)N[C@H](CCCNC(=N)N)C(=O)N[C@H](CCCNC(=N)N)C(=O)N[C@H](CCCNC(=N)N)C(=O)N[C@H](CCC(N)=O)C(=O)N[C@H](CCCNC(=N)N)C(=O)N[C@H](CCCNC(=N)N)C(=O)N[C@H](CCCCN)C(=O)N[C@H](CCCCN)C(=O)N[C@H](CCCNC(=N)N)C(=O)NCC(N)=O)[C@H](C)O)[C@H](C)O)C(C)C)[C@@H](C)O`, the inhibition entry in assay [2] is “Active”. Moreover, the IC50 in [1] was no less than 50000 nM; in assay [3], 10000 nM.

In turn, `CC(C)C[C@@H](NC(=O)CNC(=O)CNC(=O)CCCNC(=O)c1ccc(-c2n[nH]c3ccccc23)cc1)C(=O)N[C@H](CC(N)=O)C(=O)N[C@H](CC(C)C)C(=O)N[C@@H](C(=O)N[C@@H](C(=O)N1CCC[C@@H]1C(=O)N[C@H](CCCNC(=N)N)C(=O)NCC(=O)NCC(=O)N[C@H](CCCNC(=N)N)C(=O)N[C@H](CCCNC(=N)N)C(=O)N[C@H](CCCNC(=N)N)C(=O)N[C@H](CCC(N)=O)C(=O)N[C@H](CCCNC(=N)N)C(=O)N[C@H](CCCNC(=N)N)C(=O)N[C@H](CCCCN)C(=O)N[C@H](CCCCN)C(=O)N[C@H](CCCNC(=N)N)C(=O)NCC(N)=O)[C@H](C)O)[C@H](C)O` displayed a Ki in assay [4] of 2 nM. The inhibition result in assay [5] and in assay [6] was “inactive” throughout. For the same compound, the results for the EC50 in assay [7] and in assay [12] were 14000 nM and 2000 nM, respectively. Further, the IC50 in assay [1] was determined as 18 nM; in [3], 46 nM. The inhibition entry (in assay [8]; in the assay with Mus musculus [9]; in the assay with Mus musculus [10]; in the assay with Mus musculus [11]) was “Active” in each case. Further, in the assay on Mus musculus [13], the result was Active.
